Measurements collected from several papers.
RET V804L: Proto-oncogene tyrosine-protein kinase receptor Ret (RET, Homo sapiens, UniProt P07949, V804L)
RET: Proto-oncogene tyrosine-protein kinase receptor Ret (RET, Homo sapiens, UniProt P07949)
RET V804M: Proto-oncogene tyrosine-protein kinase receptor Ret (RET, Homo sapiens, UniProt P07949, V804M)
RET M918T: Proto-oncogene tyrosine-protein kinase receptor Ret (RET, Homo sapiens, UniProt P07949, M918T)

SMILES	target	effect on	method	tested at	remaining binding [%]
CN(C)C(=O)Cn1cc(-c2nc([C@@](C)(c3ccc(-c4cnc(N)nc4)cc3)C3CC3)no2)cn1	RET V804L	cell-free assay	competition with immobilised ligand	1 µM	93
O=C(c1ccc(Nc2nccc(-c3cc4ccccc4s3)n2)cc1)N1CCC(N2CCCC2)CC1	RET	binding	competition with immobilised ligand	1 µM	85
C[C@@H](c1ccc(-n2cnc3c(N)ncnc32)cc1)N1CCc2nn(C)c(Cc3ccccc3)c2C1=O	RET V804M	binding	competition with immobilised ligand	0.1 µM	80
CCN1CCN(Cc2ccc(C(=O)Nc3ccc(C)c(Oc4ccc5c(c4)CC(=O)N5)c3)cc2C(F)(F)F)CC1	RET M918T	binding	competition with immobilised ligand	1 µM	40
O=C(Nc1cnc(Oc2ccc(F)cc2)nc1)N1CCc2ncccc2[C@@H]1c1ccc(F)cc1	RET M918T	cell-free assay	competition with immobilised ligand	1 µM	95
CC1CCCN1c1nccc(-c2cnn3ncccc23)n1 (stereo not drawn)	RET V804M	binding	–	1 µM	100
CCc1ccccc1C(=O)Nc1n[nH]c2c(C)c(F)c(C3C(C#N)=C(C)N(C)C(C)=C3C#N)cc12	RET V804L	cell-free assay	competition with immobilised ligand	1 µM	25
F[C@@H]1CCN(c2nccc(-c3cnn4ncccc34)n2)C1	RET	binding	–	1 µM	92
O=C(c1ccc(Nc2ncc(Cl)c(-c3ccc(Cl)s3)n2)cc1)N1CCC(N2CCCC2)CC1	RET	binding	competition with immobilised ligand	1 µM	15
C[C@@H]1CN(c2ccc3ncc(-c4ccc5[nH]nc(C6CC6)c5c4)n3n2)C[C@H](C)O1	RET	binding	competition with immobilised ligand	50 nM	88
C[C@H]1CCN(c2nccc(-c3cnn4ncccc34)n2)C1	RET	binding	–	1 µM	97
O=C(c1ccc(Nc2ncc(Cl)c(-c3cc4ccccc4s3)n2)cc1)N1CCC(N2CCCC2)CC1	RET	binding	competition with immobilised ligand	1 µM	25
N[C@@H]1CCN(c2nccc(-c3cnn4ncccc34)n2)C1	RET V804L	binding	–	1 µM	94
Cc1cnc(Nc2ccc(C(=O)N3CCC(N4CCCC4)CC3)cc2)nc1-c1cc2ccccc2s1	RET M918T	binding	competition with immobilised ligand	1 µM	5.2
C=CC(=O)N1CCC(C(=O)NCC(=O)N2CCN(c3nc(-c4cnc(N)nc4C(F)F)nc(N4CCOCC4)n3)CC2)CC1	RET	binding	competition with immobilised ligand	1 µM	94
O=C(Nc1c[nH]nc1C(=O)NC1CCNCC1)c1cc(F)cc(F)c1	RET	binding	competition with immobilised ligand	1 µM	100
COc1cnc(Nc2cccc(S(N)(=O)=O)c2)nc1N1CCN(c2ccccc2)CC1	RET V804M	binding	competition with immobilised ligand	1 µM	67
CN(C(=O)c1ccccc1)c1cc(N(C)c2ccc3c(c2)CCc2ccc(C(=O)NCCN4CCOCC4)cc2C3=O)ccc1F	RET	cell-free assay	competition with immobilised ligand	1 µM	95

SMILES	target	effect on	method	tested at	remaining binding [%]
O=C(NCCCN1CCOCC1)c1ccc(Nc2nccc(-c3cc4ccccc4s3)n2)cc1	RET V804M	binding	competition with immobilised ligand	1 µM	81
CNC(=O)[C@@H]1CC[C@@H](n2c(-c3ccc4cnccc4c3)nc3ccc(C(=O)NCc4cccc(C(N)=O)c4)cc32)C1	RET V804M	binding	competition with immobilised ligand	1 µM	100
CN1CCN(c2ccc(Nc3nccc(-c4cccc([N+](=O)[O-])c4)n3)cc2C(F)(F)F)CC1	RET M918T	binding	–	10 µM	34
CC(C)CC(=O)N1CCc2nc(-c3ccc(Br)cc3)nc(N(C)Cc3ccccc3)c2C1	RET	cell-free assay	competition with immobilised ligand	0.1 µM	68
CN1CCN(c2ccc(Nc3nccc(-c4ccccc4)n3)cc2C(F)(F)F)CC1	RET V804L	binding	–	10 µM	40
CN(CCCC(F)(F)F)c1nccc(-c2cnn3ncccc23)n1	RET	binding	–	1 µM	86
O=C(NCCCN1CCOCC1)c1ccc(Nc2ncc(Cl)c(-c3ccc(Cl)s3)n2)cc1	RET M918T	binding	competition with immobilised ligand	1 µM	15
O=C(NCC1CCOCC1)c1n[nH]cc1NC(=O)c1c(F)cccc1F	RET V804M	binding	competition with immobilised ligand	1 µM	90
c1ccc(N2CCN(Cc3nc4ccccc4[nH]3)CC2)nc1	RET	cell-free assay	competition with immobilised ligand	1 µM	100
COc1ncc2cc3ccccc3nc2c1C#N	RET M918T	cell-free assay	competition with immobilised ligand	5 µM	96
COc1cc(-c2cn(C3CCc4ccccc4N(CC(F)(F)F)C3=O)nn2)ccc1-n1ccc(C)n1 (stereo not drawn)	RET M918T	cell-free assay	competition with immobilised ligand	1 µM	100
N#Cc1ccccc1CSc1nnc2c(n1)[nH]c1ccccc12	RET	binding	competition with immobilised ligand	10 µM	89
c1cncc(-c2cccc(Nc3nccc(NC4CCCCC4)n3)c2)c1	RET M918T	binding	competition with immobilised ligand	10 µM	2.1
Nc1ncc2c(n1)-c1c([nH]c3ccc(C#CC4CC4)cc13)CCCC2	RET V804L	binding	competition with immobilised ligand	1 µM	96
CN(c1nccc(-c2cnn3ncccc23)n1)C1CC1	RET V804L	binding	–	1 µM	100
O=C(Nc1cccnn1)N1CCC(=Cc2cccc(Oc3ccc(C(F)(F)F)cn3)c2)CC1	RET	cell-free assay	competition with immobilised ligand	1 µM	100
c1cnn2ncc(-c3ccnc(N4CCC45COC5)n3)c2c1	RET	binding	–	1 µM	97
COc1cnc(Nc2cccc(S(N)(=O)=O)c2)nc1N1CCN(c2ccccc2)C(=O)C1	RET V804M	binding	competition with immobilised ligand	1 µM	77
